Experimental data as given in ChEMBL document CHEMBL4130635, “2,4-Diaminoquinazolines as Dual Toll-like Receptor (TLR) 7/8 Modulators for the Treatment of Hepatitis B Virus” (J Med Chem, 2018).
The source made the active and inactive calls. No cut-off for these calls is given here.

Tests used:
[1] = Stability in human hepatocytes assessed compound turnover at 1 uM after 60 mins; type: ADME, cell-based, Hepatocyte; details: read-out: Drug metabolism
[2] = Cmax in C57BL/6J mouse liver at 10 mg/kg, po by LC-MS analysis; type: ADME, organism-based; parameters: dose 10 mg/kg, route oral
How it was run: (§1)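 Healthy C57BL/6 mice, groups of 15, given a single oral dose (0.3, 1, 3, 10 or 30 mg/kg) in 20% HP-β-CD. Blood drawn at 0.5 h. Three mice per group sacrificed at 0.5, 1, 2, 4 or 7 h, and compound in plasma and liver measured by LC−MS. Values rounded to whole numbers.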

Plasma = test: Upregulation of IP-10 mRNA expression levels in C57BL/6J mouse plasma at 0.3 mg/kg, po by RT-qPCR analysis (reference value: 1); type: functional
Liver [3] = test: Induction of IFNalpha levels in C57BL/6J mouse liver at 0.3 mg/kg, po by ELISA (reference value: 30 pg/g); type: functional
[4] = Selectivity index, ratio of compound concentration causing induction of AST level in primary human hepatocytes infected with HBV genotype C for 12 days followed by exposure to conditioned supernatant from at 5 uM compound treated PBMCs measured after 42 days to Agonist activity at human TLR7 expressed in HEK293 cells
[5] = target: TLR7 and TLR8 (Homo sapiens) (UniProt Q9NYK1+Q9NR97); test: Agonist activity at TLR7/8 in human PBMCs co-cultured with primary human hepatocytes infected with HBV genotype C for 12 days assessed as increase in IL-1beta levels up to 5 uM measured after 42 days
Cynomolgus monkey [6] = test: Induction of ISG response in cynomolgus monkey plasma assessed as upregulation of Oas1b mRNA expression at 30 mg/kg, po after 24 hrs by Fluidigm RT-qPCR analysis (reference value: 1); type: functional, Macaca fascicularis
How it was run: (§2)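 Cynomolgus monkeys, single oral doses of 1, 3, 9 and 30 mg/kg with a planned 2-week wash-out between doses. Systemic ISG (ISG15, Mx1, OAS1) mRNA was measured by Fluidigm RT-qPCR at 1, 2, 4, 8 and 24 h postdose.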

Cynomolgus monkey [7] = test: Upregulation of Tlr8 expression in cynomolgus monkey plasma at 1 to 30 mg/kg, po after 24 hrs by Fluidigm RT-qPCR analysis; type: functional, organism-based; details: Macaca fascicularis
Cynomolgus monkey [8] = test: Effect on cytokine profile in cynomolgus monkey plasma assessed as IL-15 levels at 1 mg/kg, po after 24 hrs by Luminex assay (reference value: 20 pg/ml); type: functional, Macaca fascicularis
How it was run: (§3)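 Healthy cynomolgus monkeys given single oral doses of 1, 3, 9 and 30 mg/kg, with a 2-week wash-out planned between doses. Systemic cytokine levels in plasma were sampled at 0.5, 1, 2, 4, 9 and 24 h postdose.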

Cynomolgus monkey [9] = test: Toxicity in cynomolgus monkey assessed as induction of emesis at 30 mg/kg, po after 1 hr postdosing; type: organism-based, Macaca fascicularis; details: in vivo
[10] = target: T1, Toll-like receptor 7 (Homo sapiens) (UniProt Q9NYK1); test: Agonist activity at human TLR7 expressed in HEK293 cells assessed as induction of receptor activation incubated for 6 hrs by NF-kappaB-luciferase reporter gene assay; type: cell-based
T1 sequence (whole entry): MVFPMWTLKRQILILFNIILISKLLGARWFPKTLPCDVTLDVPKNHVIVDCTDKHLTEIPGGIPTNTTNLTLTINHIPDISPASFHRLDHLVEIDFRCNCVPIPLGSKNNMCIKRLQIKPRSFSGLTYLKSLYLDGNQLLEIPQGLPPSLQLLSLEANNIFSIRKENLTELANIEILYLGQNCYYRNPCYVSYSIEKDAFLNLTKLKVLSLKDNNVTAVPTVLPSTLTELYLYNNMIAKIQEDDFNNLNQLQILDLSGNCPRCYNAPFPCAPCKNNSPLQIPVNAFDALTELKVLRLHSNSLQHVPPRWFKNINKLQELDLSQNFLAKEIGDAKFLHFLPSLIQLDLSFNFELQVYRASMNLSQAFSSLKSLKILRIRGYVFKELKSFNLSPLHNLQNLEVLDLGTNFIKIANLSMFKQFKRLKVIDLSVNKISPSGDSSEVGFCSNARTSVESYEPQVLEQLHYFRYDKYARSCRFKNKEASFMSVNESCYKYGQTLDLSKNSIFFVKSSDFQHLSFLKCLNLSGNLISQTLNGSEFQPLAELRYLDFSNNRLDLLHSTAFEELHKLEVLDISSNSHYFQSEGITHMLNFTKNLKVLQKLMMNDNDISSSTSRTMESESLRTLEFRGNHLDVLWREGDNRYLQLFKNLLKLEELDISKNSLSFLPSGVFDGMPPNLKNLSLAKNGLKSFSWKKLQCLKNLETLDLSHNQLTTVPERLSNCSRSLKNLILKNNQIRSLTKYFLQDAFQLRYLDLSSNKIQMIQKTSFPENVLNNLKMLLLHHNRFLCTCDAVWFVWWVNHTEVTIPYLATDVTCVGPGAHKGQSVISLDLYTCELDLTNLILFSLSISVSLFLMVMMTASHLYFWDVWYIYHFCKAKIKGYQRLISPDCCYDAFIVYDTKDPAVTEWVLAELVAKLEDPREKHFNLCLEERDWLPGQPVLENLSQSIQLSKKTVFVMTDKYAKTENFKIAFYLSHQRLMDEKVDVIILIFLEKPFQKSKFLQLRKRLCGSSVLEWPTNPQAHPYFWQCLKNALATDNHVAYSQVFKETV
How it was run: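 HEK cell-based assay using a wild-type TLR7 expression vector; a parallel TLR8 vector construct served for selectivity. Results are expressed as lowest effective concentration (LEC), averaged over independent experiments where determined two or more times. A separate HEK 293 cytotoxicity (TOX) assay gave CC50 alongside.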

Cynomolgus monkey [11] = test: Toxicity in cynomolgus monkey assessed as change in body temperature up to 30 mg/kg, po; type: organism-based, Macaca fascicularis; details: in vivo
Cynomolgus monkey [12] = test: Toxicity in cynomolgus monkey assessed as induction of clinical pathology changes up to 30 mg/kg, po; type: organism-based, Macaca fascicularis; details: in vivo
Cynomolgus monkey [13] = test: Induction of ISG response in cynomolgus monkey plasma assessed as upregulation of Oas1b mRNA expression at 9 mg/kg, po after 24 hrs by Fluidigm RT-qPCR analysis (reference value: 1); type: functional, Macaca fascicularis; how it was run: as §2
[14] = Cmax in C57BL/6J mouse liver at 3 mg/kg, po by LC-MS analysis; type: ADME, organism-based; parameters: dose 3 mg/kg, route oral; how it was run: as §1
[15] = Cmax in C57BL/6J mouse liver at 1 mg/kg, po by LC-MS analysis; type: ADME, organism-based; parameters: dose 1 mg/kg, route oral; how it was run: as §1
Cynomolgus monkey [16] = test: Effect on cytokine profile in cynomolgus monkey plasma assessed as IL-12P70 levels at 3 mg/kg, po after 24 hrs by Luminex assay (reference value: 2.17 pg/ml); type: functional, organism-based; details: Macaca fascicularis; how it was run: as §3
Liver [17] = test: Proinflammatory activity in C57BL/6J mouse liver assessed as CXCL-1 levels at 10 mg/kg, po by multiplex assay (reference value: 25 pg/g); type: functional
Cynomolgus monkey [18] = test: Anti-inflammatory activity in cynomolgus monkey plasma assessed as IL-10 levels at 1 mg/kg, po after 24 hrs by Luminex assay (reference value: 195 pg/ml); type: functional, Macaca fascicularis
[19] = Protein binding in human plasma fraction at 5 uM after 4.5 hrs LC-MS/MS-based rapid equilibrium dialysis method; type: ADME, cell-free; details: read-out: PPB (converted)
[20] = Tmax in Sprague-Dawley rat liver at 10 mg/kg, po; type: ADME, organism-based

Sequence of TLR7 and TLR8 (Homo sapiens) (Q9NR97 whole entry, looked up, one chain of several): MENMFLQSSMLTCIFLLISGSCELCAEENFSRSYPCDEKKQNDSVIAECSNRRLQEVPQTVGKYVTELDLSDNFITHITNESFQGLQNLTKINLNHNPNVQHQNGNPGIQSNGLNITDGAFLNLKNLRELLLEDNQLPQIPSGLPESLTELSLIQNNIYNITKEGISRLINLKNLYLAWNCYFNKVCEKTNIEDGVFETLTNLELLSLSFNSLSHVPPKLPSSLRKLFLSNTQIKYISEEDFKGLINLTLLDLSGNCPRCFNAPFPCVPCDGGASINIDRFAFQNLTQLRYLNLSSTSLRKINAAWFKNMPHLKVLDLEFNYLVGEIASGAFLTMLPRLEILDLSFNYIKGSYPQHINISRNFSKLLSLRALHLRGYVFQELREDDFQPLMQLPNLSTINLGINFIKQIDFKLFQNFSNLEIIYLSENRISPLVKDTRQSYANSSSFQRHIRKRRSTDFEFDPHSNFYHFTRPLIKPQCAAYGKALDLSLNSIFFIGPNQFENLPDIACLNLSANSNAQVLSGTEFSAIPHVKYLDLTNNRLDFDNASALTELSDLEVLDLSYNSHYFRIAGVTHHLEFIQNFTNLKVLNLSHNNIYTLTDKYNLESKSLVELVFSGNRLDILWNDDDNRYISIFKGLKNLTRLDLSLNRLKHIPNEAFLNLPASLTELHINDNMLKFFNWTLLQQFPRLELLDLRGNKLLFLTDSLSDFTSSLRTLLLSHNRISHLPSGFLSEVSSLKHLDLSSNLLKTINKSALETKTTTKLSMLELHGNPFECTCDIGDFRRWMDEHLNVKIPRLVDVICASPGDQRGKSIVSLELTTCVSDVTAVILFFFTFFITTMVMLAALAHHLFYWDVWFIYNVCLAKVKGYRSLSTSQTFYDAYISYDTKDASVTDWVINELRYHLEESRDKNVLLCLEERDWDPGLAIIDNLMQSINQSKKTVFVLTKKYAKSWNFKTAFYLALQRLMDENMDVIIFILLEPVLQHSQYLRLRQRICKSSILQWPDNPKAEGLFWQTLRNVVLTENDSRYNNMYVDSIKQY

With CCC[C@@H](CCO)Nc1nc(N)nc2c(F)cccc12 the metabolised at 1 h, 1 µM [1] was 35%, the Cmax [2] was 1420 ng/g and the “fold change (FC)” value (Plasma) was 15. The Activity (Liver [3]) was 100 pg/g, the Ratio [4] was 25 and the Activity [5] was “Active”. The “fold change (FC)” value (Cynomolgus monkey [6]) was 235, the Activity (Cynomolgus monkey [7]) was “inactive” and the Activity (Cynomolgus monkey [8]) was 20 pg/mL. For the same compound, the Activity (Cynomolgus monkey [9]) was “Toxic”, the MEC [10] was 0.15 µM and the Activity (Cynomolgus monkey [11]) was “Non-Toxic”. The Activity (Cynomolgus monkey [12]) was “Non-Toxic”, the “fold change (FC)” value (Cynomolgus monkey [13]) was 260 and the Cmax [14] was 385 ng/g. For the same compound, the Cmax [15] was 188 ng/g, the Activity (Cynomolgus monkey [16]) was “Below limit of detection” and the Activity (Liver [17]) was 48485 pg/g. The Activity (Cynomolgus monkey [18]) was 1275 pg/mL, the fraction unbound at 4.5 h, 5 µM [19] was 0.34 and the Tmax [20] was 30 min.
